From PubChem BioAssay
An excerpt weighted towards active compounds, which were near 3.6% of everything screened.
CSC inhib: cancer stem cell inhibition | cancer stem cell-like cells viability, luminescence | inhibition, % at 7.5 µM | 1.1% of 300,000 active | AID 2717; in the data active = inhibition above about 75%; tested in HMLE shEcad cells
HIF activator: HIF pathway transcriptional activation | AID 1910 | 0.32% of 300,000 active | U2OS HRE-luciferase reporter, luminescence; normalized: DMSO 0%, desferrioxamine 100% | activation, % at 7.5 µM (by protocol);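 active = mean activation of at least 10% of the iron chelator positive control signal, with at least half of replicates also reaching 10%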
T cruzi inh: T. cruzi replication inhibition; inhibition, % (no concentration beside the values); T. cruzi beta-gal in NIH3T3, luminescence, 90 h; 1.4% of 300,000 active;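 active = mean inhibition across valid replicates above about 55%, limit read from the data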;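 note: signal also drops with host cell toxicity which is not excluded here; 0% = plate median of DMSO wells and 100% = zero luminescence signal; higher percent means less beta-gal luminescence so fewer parasites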
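System: NIH/3T3 fibroblasts plus reporter T. cruzi. Medium: DMEM plus 2% FBS. Probe or stimulus: 5000 reporter trypomastigotes per well. Compound: single 50 nL compound addition per well in DMSO. Incubation: co-culture of at least 90 h after 3 h attachment. Detection: GalScreen β-gal luminescence, detergent lysis, 60 min. Evaluation: parasite load inhibition, %.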
SKKanGAS inh: SKKanGAS growth inhibition. inhibition, % at 7.5 µM. 1.3% of 300,000 active. AID 1662. S. pyogenes SKKanGAS, kanamycin growth, BacTiter-Glo, 6 h;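 active = mean replicate score, as percent of positive control median, at least 50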;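 note: strain carries kanamycin resistance gene driven by streptokinase promoter and grows in 40 µg/ml kanamycin; loss of luminescence reflects streptokinase promoter inhibition or plain growth inhibition; 0% = median of DMSO wells and 100% = positive control at its reference dose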
Beta apoptosis: beta cell apoptosis inhibition; 0.8% of 300,000 active; protection from apoptosis, % (test concentration not listed); INS-1E cytokine-induced death, ATP luminescence, 48 h; percent of positive-control rescue, neutral wells zero;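 active = Every replicate reaches about 75%, or at least half do and their mean reaches it too, limit read from the data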;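 note: 0% = cytokine-treated negative control wells and 100% = positive control rescue; higher means more ATP so stronger rescue from cytokine killing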
PfHsp90 set2: inhibits growth of yeast expressing Plasmodium falciparum Hsp90; S. cerevisiae expressing PfHsp90, BacTiter-Glo ATP, 48 h; yeast lacking PDR1 and PDR3 efflux regulators; inhibition, % at 9.4 µM; 0.32% of 310,000 active; AID 504621;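 active = every replicate shows inhibition above about 80%, whatever the replicate mean, limit read from the data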;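 note: 0% = DMSO neutral controls and 100% = 20 µM radicicol positive controls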
Starred values were filed as active, the others as inactive; x = no result given.

SMILES	CSC inhib	HIF activator	T cruzi inh	SKKanGAS inh	Beta apoptosis	PfHsp90 set2
CN(CC=CCN(C)P(=S)(N1CC1)N1CC1)P(=S)(N1CC1)N1CC1	x	x	x	x	x	22
CC12CCC3C(CC=C4CC(O)CCC43C)C1C/C(=C\c1ccccc1F)C2=O (stereo not given)	99*	0	3	43	-2	2
COC(=O)C1=C(c2cccc(C#N)c2)C[C@@H]2CC[C@H]1N2C(=O)NC1Cc2ccccc2C1	84*	x	x	x	2	0
O=C1N[C@@H](Cc2ccccc2)C(=O)N2[C@H]1C[C@H]1c3ccccc3N(OOSc3ccccc3)[C@H]12	4	-1	16	5	-1	x
CCCCn1c(N)c(C(=O)NCc2cccs2)c2nc3ccccc3nc21	41	0	55*	38	-12	25
COC1C(C)OC(OC2CC(C)(O)Cc3cc4c(c(O)c32)C(=O)c2c(O)cc3c(c2C4=O)OC2OC3(C)C(O)C(N(C)C)C2O)C(OC)C1(C)OC (stereo not given)	x	x	x	x	x	-38
CCCCCn1c(N)c(C(=O)NCCN2CCOCC2)c2nc3ccccc3nc21	49	0	2	7	5	15
O=c1nc(/C=C/c2ccc(Cl)cc2Cl)cc(C(F)(F)F)[nH]1	108*	0	15	0	6	-11
COC(=O)C1=C(c2cccc(C#N)c2)C[C@@H]2CC[C@H]1N2C(=O)N1CCCCC1	11	x	x	x	0	1
CCC(CC)NCc1c[nH]c2ccccc12	-13	0	32	-7	55	-23
N#CC1C(C#N)C2CCC1C1C2N1c1ccccc1 (stereo not given)	x	x	x	x	x	1
CCCOC(=O)c1c(N)n(Cc2cccs2)c2nc3ccccc3nc12	-7	0	30	16	-12	-1
c1ccc2c(CN3CCN(C4CCCCC4)CC3)c[nH]c2c1	2	0	1	-3	5	-24
Cc1cc(C(C#N)c2ccc(Cl)cc2)c(Cl)cc1NC(=O)c1cc(I)cc(I)c1O (stereo not given)	96*	0	-12	105*	7	-27
O=C1COc2ccc(C(=O)COC(=O)Cc3ccccc3)cc2N1	7	0	-15	-5	-5	-2
c1ccc(-c2ccc(-c3n(-c4ccccn4)c4ccccc4[n+]3-c3ccccn3)cc2)cc1	x	0	60*	7	x	-15
CC1=C(N2CC2)C(=O)C(CO)=C(N2CC2)C1=O	x	x	x	x	x	-136
Cc1nn(CC(C)C)c(Cl)c1C(=O)NC1CCCCC1	x	x	x	x	x	0
Nc1c(C(=O)NCCCc2ccccc2)c2nc3ccccc3nc2n1Cc1cccs1	43	0	58*	-1	-12	-25
CCOC(=O)c1c(NC(=O)c2c(N)n(CCCOC)c3nc4ccccc4nc23)sc2c1CCCC2	3	1	64*	56*	2	-1
Cc1c(C(=O)c2cccc3ccccc23)c2cccc3c2n1[C@H](CN1CCOCC1)CO3	100*	0	72*	28	x	-22
c1cc2c(cc1NC1=NCCO1)CCCC2	x	x	x	x	x	-16
CN(Cc1c[nH]c2ccccc12)C1CCCCC1	-14	0	82*	-11	102*	7
COC(=O)C1=C(c2ccc(OCc3ccccc3)cc2)C[C@@H]2CC[C@H]1N2C(=O)NC1CCN(Cc2ccccc2)CC1	48	x	x	x	78*	-10
CCC1C=CC=CC[C@H](C)[C@@H](O)[C@](C)(O)C(=O)[C@@H](C)[C@H](O)[C@@H](C)C(=O)[C@H](C)[C@@H](O)[C@H](C)C=CC(=O)OC2[C@@H](C)C(CC1)OC1(CC[C@@H](C)C(C[C@H](C)O)O1)[C@@H]2C (stereo not given in full)	99*	x	x	x	104*	x
SMILES	CSC inhib	HIF activator	T cruzi inh	SKKanGAS inh	Beta apoptosis	PfHsp90 set2
Cc1cc(O)c2c(c1)C(=O)C13C(=C2O)C(=O)[C@H]2[C@@H](O)[C@@H]1[C@H]1[C@H](O)[C@@H]3C(=O)C3=C(O)c4c(O)cc(C)cc4C(=O)C312 (stereo not given in full)	73	x	x	x	106*	-28
CCCCCCn1c(N)c(C(=O)NCCN2CCOCC2)c2nc3ccccc3nc21	111*	0	28	10	-3	-2
COc1cc2c(c(OC)c1OC)-c1ccc(SC)c(=O)cc1C(NC(C)=O)CC2 (stereo not given)	x	x	x	x	x	-18
Cc1sc2ncnc(N3CCC(C(=O)Nc4ccc(C#N)c(Cl)c4)CC3)c2c1C	-6	0	19	57*	-2	-15
Cc1nn(C)cc1/C=C1/CC2C3CC=C4CC(O)CCC4(C)C3CCC2(C)C1=O (stereo not given)	-13	0	10	27	x	-61
N#CC(C#N)=NNc1ccc(-n2ccc(C(F)(F)F)n2)cc1	64	2	42	31	102*	-16
COc1ccc(CCNCc2ccc(SC)cc2)cc1	10	0	61*	12	-3	x
C#C[C@@]1(O)CCC2C3CCC4=C/C(=N/OCC(=O)NC(C(=O)NC(CC(C)C)C(=O)O)C(C)C)CC[C@]4(C)C3CC[C@@]21C (stereo not given in full)	-4	-2	17	20	2	-22
CCCCCn1c(N)c(C(=O)NCc2cccs2)c2nc3ccccc3nc21	32	0	21	10	-16	x
c1ccc2c(CN3CCCCCCC3)c[nH]c2c1	7	0	70*	-3	104*	x
O=C(c1c[nH]cc1-c1ccccc1)c1cccc2ccccc12	17	-3	58*	-1	-1	-6
ClCCN1CCSCC1	x	x	x	x	x	72
O=C(c1ccc(Cl)cc1)N1CCC2(CC1)OCCO2	6	-9	-21	-3	-6	-1
CC(=NNC(=S)N1CC2CCC(CC2)C1)c1nccs1	x	x	x	x	x	121*
Cn1ncc(Cl)c1C(=O)N1CCC2(CC1)OCCO2	-6	0	-6	51*	x	16
CC12CCC3c4ccc(OC(=O)N(CCCl)CCCl)cc4CCC3C1CCC2O (stereo not given)	x	x	x	x	x	-25
CC(C)(C#CCCCCC#CC(C)(C)[N+](C)(C)C)[N+](C)(C)C	-23	0	-3	-3	-8	x
c1ccc2c(CNC3CCCCC3)c[nH]c2c1	2	0	16	-4	115*	x
Oc1c(Br)cc(Br)cc1Oc1ccc(Br)cc1Br	108*	0	-9	107*	9	x
Brc1ccc(Oc2ccc(Br)cc2Br)c(Br)c1	29	x	x	x	6	-25
O=C(c1ccc(F)c([N+](=O)[O-])c1)N1CC2CC(C1)c1cccc(=O)n1C2 (stereo not given)	1	1	20	9	-9	19
COC(/C(C)=C/C=C/C(C)=C/c1coc(C)n1)C(C)C1CC(O)C2(C)OC2C=CC(C)C2CC(CC(=O)O2)CC2OC2C(=O)O1 (stereo not given)	x	x	x	x	x	9
